Assay outcomes (PubChem)
PMI act = activators of human phosphomannose isomerase | purified human PMI, coupled resazurin fluorescence, 20 min; stronger effect = higher value; 1 = vehicle control, 0 substrate-free wells | activation factor at 20 µM | 190,000 tested, 0.005% active | AID 1214;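 active = activation factor of 2 or more at 20 µM, relative to plate controls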
Target sequence (P34949 whole entry, looked up): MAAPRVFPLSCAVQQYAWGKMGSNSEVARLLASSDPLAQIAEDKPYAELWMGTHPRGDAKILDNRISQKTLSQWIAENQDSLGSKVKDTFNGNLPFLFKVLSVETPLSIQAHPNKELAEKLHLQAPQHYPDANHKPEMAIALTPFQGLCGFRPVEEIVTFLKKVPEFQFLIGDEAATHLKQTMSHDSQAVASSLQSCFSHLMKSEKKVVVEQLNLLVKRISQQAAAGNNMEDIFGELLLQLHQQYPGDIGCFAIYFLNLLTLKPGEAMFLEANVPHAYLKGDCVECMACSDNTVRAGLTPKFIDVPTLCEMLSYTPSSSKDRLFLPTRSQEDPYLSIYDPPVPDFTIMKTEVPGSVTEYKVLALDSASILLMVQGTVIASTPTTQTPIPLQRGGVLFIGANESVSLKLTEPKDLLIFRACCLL
PMI act satM6P = PMI (human) activation, high substrate; P34949; coupled PMI enzyme assay, resazurin fluorescence, 20 min; stronger effect = higher value; 1 = untreated enzyme, 0 = substrate-free blank; activation factor at 20 µM; 190,000 tested, 0.34% active; AID 1216;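 active = activation factor of 2 or more at 20 µM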
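Test system: Human PMI in coupled enzyme assay | Input: 15 ng/mL PMI | Medium: HEPES-buffered pH 7.4 with magnesium and detergent | Compound: One concentration, 20 µM, in 1% DMSO | Incubation: Enzyme reaction with compound 20 min at room temperature | Detection: Diaphorase-driven resazurin-to-resorufin fluorescence, excitation 544, emission 590 nm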
G6PDH counter = counter-screen for G6PDH assay hits: L. mesenteroides G6PDH inhibition. Purified L. mesenteroides G6PDH, diaphorase/resazurin coupled fluorescence, 45 min. 200,000 tested, 0.12% active. inhibition, % at 5 µM; in the data active = inhibition above about 50%
Diaphorase act = diaphorase activation or chemical reduction counter-screen. activation factor at 20 µM. 190,000 tested, 0.005% active. Diaphorase/resazurin coupled assay, resorufin fluorescence, 16 min; stronger effect = higher value; 1 = vehicle wells, 0 = NADH-free wells;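 active = diaphorase activity raised at least twofold by the compound at 20 µM; inactive = activation factor below 2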
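Assay system: bacterial diaphorase enzyme (C. kluyveri) / Input: enzyme 0.07 U/mL final / Medium: 50 mM HEPES pH 7.4 with 4.542 mM MgCl2, 0.005% Tween 20 / Doses: single compound dose of 20 µM, 1% DMSO final / Incubation: 16 min enzyme reaction, ambient temperature / Signal: fluorescence, excitation 544 nm and emission 590 nm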
Diaphorase inh = diaphorase inhibition or chemical oxidation counter-screen; diaphorase resazurin-to-resorufin fluorescence, NADH, 16 min; bacterial (C. kluyveri) enzyme, not human; inhibition, % at 20 µM; 190,000 tested, 0.69% active; AID 1217;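 active = primary screen inhibition at 20 µM above a set limit, cut at about 50% in these data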;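 note: plate controls were DMSO with full reaction for no effect and wells lacking NADH for full effect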
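material = Clostridium kluyveri diaphorase enzyme | amount = 0.14 U/mL diaphorase, enzyme working solution | schedule = incubation 16 min, room temperature | detection = fluorescence of resorufin formed from resazurin, Ex 544/Em 590 nm | benchmarks = positive control minus NADH, DMSO neutral control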
Starred values were filed as active, the others as inactive. Hits are enriched below; roughly 1.1% of the tested compounds scored in any of these assays.

Results for Nc1cccc2cnccc12 ?
PMI act: 0.3; PMI act satM6P: 0.3; G6PDH counter: 29.6; Diaphorase act: 0.5; Diaphorase inh: 54.1*

Results for CSCC[C@H](NC(=O)CCNC(C)=O)c1nc2ccccc2[nH]1 ?
PMI act: 1; PMI act satM6P: 1; G6PDH counter: 4.6; Diaphorase act: 0.9; Diaphorase inh: 9.2

What do the screens show for `COc1ccc(CNc2nc3ccccc3n2C)c(OC)c1`?
PMI act: 1; PMI act satM6P: 1; G6PDH counter: 3.9; Diaphorase act: 1.1; Diaphorase inh: -9.0

What do the screens show for `CCOC(=O)c1c(C)oc2c1c1c(c3ccccc32)OCN(Cc2cccnc2)C1`?
PMI act: 0.3; PMI act satM6P: 0.3; G6PDH counter: 13.1; Diaphorase act: 0.5; Diaphorase inh: 53.1*

How did CCCCSCCCNC(=O)Nc1ccc(CC)cc1 do in these assays?
PMI act: 1; PMI act satM6P: 1; G6PDH counter: 6.0; Diaphorase act: 0.8; Diaphorase inh: 16.1

What do the screens show for `NC(=O)C1=C[C@H](c2csc3ccccc23)C[C@H](OCCCCO)O1`?
PMI act: 0.6; PMI act satM6P: 0.4; G6PDH counter: 18.3; Diaphorase act: 0.4; Diaphorase inh: 56.0*

Results for O=C1S/C(=C\c2ccc(O)c([N+](=O)[O-])c2)C(=O)N1c1ccccc1Cl ?
PMI act: 1.1; PMI act satM6P: 1; G6PDH counter: 10.1; Diaphorase act: 1.1; Diaphorase inh: -6.4

Results for CCOc1ncccc1C(=O)OCC(=O)N(CC(C)C)C1CCS(=O)(=O)C1 (stereo unspecified) ?
PMI act: 1.1; PMI act satM6P: 0.9; G6PDH counter: -5.5; Diaphorase act: 0.9; Diaphorase inh: 7.0

Results for Cc1ccc(NC(N)=S)cc1C ?
PMI act: 0.9; PMI act satM6P: 1; G6PDH counter: -2.0; Diaphorase act: 1; Diaphorase inh: 2.8

Results for CCOC(=O)/C=C(/C)N1N=C(c2ccc(OC)cc2)CC1c1cccc([N+](=O)[O-])c1 (stereo unspecified) ?
PMI act: 1.6; PMI act satM6P: 2.3*; G6PDH counter: -20.1; Diaphorase act: 1; Diaphorase inh: -1.6

What do the screens show for `CCOC(=O)C1=NN(N=O)C2(CC(=O)N(c3cc(C)cc(C)c3)C2=O)C1` (stereo unspecified)?
PMI act: 1.7; PMI act satM6P: 2.2*; G6PDH counter: 4.1; Diaphorase act: 1; Diaphorase inh: 2.5

What do the screens show for `CCOc1c(OC(C)=O)ccc(/C=C2\N=C(SCC)SC2=O)c1[N+](=O)[O-]`?
PMI act: 0.8; PMI act satM6P: 0.8; G6PDH counter: 0.0; Diaphorase act: 0.8; Diaphorase inh: 17.8

Results for CCOC(=O)NC1(Nc2ccc(C)cc2)Oc2ccccc2O1 ?
PMI act: 0.3; PMI act satM6P: 0.4; G6PDH counter: 17.1; Diaphorase act: 0.5; Diaphorase inh: 54.0*

What do the screens show for `CCNc1nc(OC)nc(SCC(=O)Nc2ccccc2)n1`?
PMI act: 0.9; PMI act satM6P: 0.9; G6PDH counter: -0.6; Diaphorase act: 0.9; Diaphorase inh: 8.7

How did NC(=O)COC(=O)CN1C(=O)C2CCCCC2C1=O (stereo unspecified) do in these assays?
PMI act: 1; PMI act satM6P: 1; G6PDH counter: -5.3; Diaphorase act: 1; Diaphorase inh: 2.8

What do the screens show for `S=c1[nH]nc(-c2ccncc2)n1/N=C/C=C/c1ccco1`?
PMI act: 1.4; PMI act satM6P: 1.2; G6PDH counter: 8.3; Diaphorase act: 0.3; Diaphorase inh: 71.0*

How did CCN=C1NN=C(c2cc(C)n(CCc3ccccc3)c2C)CS1 do in these assays?
PMI act: 1.6; PMI act satM6P: 2.2*; G6PDH counter: 4.6; Diaphorase act: 0.9; Diaphorase inh: 12.6

Results for c1ccc(Oc2cc(-c3ccccc3)ncn2)cc1 ?
PMI act: 1; PMI act satM6P: 1.1; G6PDH counter: 4.0; Diaphorase act: 1; Diaphorase inh: 1.4

Results for Cc1ccc2cc(C(c3nnnn3Cc3ccccc3)N3CCc4ccccc43)c(=O)[nH]c2c1 (stereo unspecified) ?
PMI act: 0.9; PMI act satM6P: 1.2; G6PDH counter: -2.9; Diaphorase act: 0.6; Diaphorase inh: 41.0

How did COc1cc(/C=C2\SC(=Nc3ccccc3)N(CCc3c[nH]c4ccccc34)C2=O)ccc1OC(C)C(=O)O (stereo unspecified) do in these assays?
PMI act: 0.9; PMI act satM6P: 0.9; G6PDH counter: 1.2; Diaphorase act: 0.8; Diaphorase inh: 18.3

Results for CCOC(=O)c1nn(-c2ccc(F)cc2)c(=O)c2c(N)scc12 ?
PMI act: 0.6; PMI act satM6P: 0.4; G6PDH counter: 50.9*; Diaphorase act: 0.7; Diaphorase inh: 32.4

What do the screens show for `O=C(NC1C(=O)NNC1c1ccccc1)c1ccccc1` (stereo unspecified)?
PMI act: 0.8; PMI act satM6P: 0.8; G6PDH counter: 2.7; Diaphorase act: 0.8; Diaphorase inh: 16.1

How did CCOc1cc(/C=C2\N=C(SC)SC2=O)cc([N+](=O)[O-])c1OC(C)=O do in these assays?
PMI act: 0.8; PMI act satM6P: 0.6; G6PDH counter: 5.7; Diaphorase act: 0.2; Diaphorase inh: 81.2*

What do the screens show for `CN(C)CCN(C)Cc1ccccc1Sc1cccc2ccccc12`?
PMI act: 1.4; PMI act satM6P: 1.3; G6PDH counter: 1.5; Diaphorase act: 1.1; Diaphorase inh: -8.3

What do the screens show for `CC(C)NCC(O)c1ccc(NS(C)(=O)=O)cc1` (stereo unspecified)?
PMI act: 1; PMI act satM6P: 1.1; G6PDH counter: 6.9; Diaphorase act: 1; Diaphorase inh: 0.2

How did Oc1ccc(C2=Nn3c(nnc3-c3ccco3)SC2)cc1O do in these assays?
PMI act: 0.4; PMI act satM6P: 0.4; G6PDH counter: 19.1; Diaphorase act: 0.3; Diaphorase inh: 69.9*

Results for CCC(C)c1ccccc1NC(=O)COC(=O)C1=COCCO1 (stereo unspecified) ?
PMI act: 1; PMI act satM6P: 1; G6PDH counter: 3.1; Diaphorase act: 1; Diaphorase inh: -2.6

Results for C/C(=N\Nc1ccc(F)cc1F)c1ccccc1O ?
PMI act: 1.7; PMI act satM6P: 2.3*; G6PDH counter: -1.4; Diaphorase act: 0.9; Diaphorase inh: 9.3

Results for CC[n+]1c(/C=C(\C)SC)sc2ccccc21 ?
PMI act: 1.5; PMI act satM6P: 2*; G6PDH counter: 9.5; Diaphorase act: 1; Diaphorase inh: 1.8

Results for CCOc1cc(CNc2ccc3c(c2)CCC3)ccc1O ?
PMI act: 1; PMI act satM6P: 1.2; G6PDH counter: -0.8; Diaphorase act: 0.8; Diaphorase inh: 21.6

What do the screens show for `CC1CC(C)(C)N(C(=O)CN2C(=O)c3ccccc3C2=O)c2ccccc21` (stereo unspecified)?
PMI act: 1; PMI act satM6P: 1; G6PDH counter: 4.9; Diaphorase act: 0.8; Diaphorase inh: 20.9
